Laboratory results published in ChEMBL document CHEMBL5674883, “The Heterochromatin Landscape in Migrating Cells and the Importance of H3K27me3 for Associated Transcriptome Alterations” (Cells, 2018).

How the values were obtained:
Format in all cases: cell-based
[1] = target: Histone-lysine N-methyltransferase EZH2 (Mus musculus) (UniProt Q61188); experiment: Inhibition of EZH2 in mouse B16-F1 migrating cells assessed as fold change in H3K27me3-buffered regulated Hdac10-mRNA expression at 3 uM measured by […] analysis relative to control cells
Method in brief: (§1)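 Confluent B16-F1 cells on fibronectin-coated plates, cultured at 37 °C and 7% CO2, were scratched at multiple sites to induce migration. They were then held 3 h in growth medium containing 3 µM GSK343, with the inhibitor added 3 h before lysis. Unscratched cells served as controls. Poly A mRNA was analysed by RNA-seq (n=3 GSK343, n=5 controls). Linear models removed batch effects, and buffered genes were those altered only under GSK343 (FDR <0.05, fold change >1.3).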

[2] = target: Histone-lysine N-methyltransferase EZH2 (Mus musculus) (UniProt Q61188); experiment: Inhibition of EZH2 in mouse B16-F1 migrating cells assessed as fold change in H3K27me3-buffered regulated Nup37-mRNA expression at 3 uM measured by […] analysis relative to control cells; method in brief: as §1
[3] = target: Histone-lysine N-methyltransferase EZH2 (Mus musculus) (UniProt Q61188); experiment: Inhibition of EZH2 in mouse B16-F1 migrating cells assessed as fold change in H3K27me3-independent regulated Dusp10-mRNA expression at 3 uM measured by […] analysis relative to control cells
Method in brief: (§2)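 Confluent B16-F1 cells on fibronectin-coated plates were scratched at multiple sites, washed once with DMEM and left to migrate 3 h in growth medium (37 °C, 7% CO2); unscratched cells served as control. GSK343 (3 µM) was added 3 h before lysis. Poly A mRNA was sequenced (RNA-seq), with 5 replicates for untreated and 3 for treated cells. Differential expression was called by linear model with batch correction, at FDR <0.05 and fold change ≥1.3.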

[4] = target: Histone-lysine N-methyltransferase EZH2 (Mus musculus) (UniProt Q61188); experiment: Inhibition of EZH2 in mouse B16-F1 migrating cells assessed as fold change in H3K27me3-independent regulated Cntnap1-mRNA expression at 3 uM measured by […] analysis relative to control cells; method in brief: as §2
[5] = target: Histone-lysine N-methyltransferase EZH2 (Mus musculus) (UniProt Q61188); experiment: Inhibition of EZH2 in mouse B16-F1 migrating cells assessed as fold change in H3K27me3-buffered regulated Vegfc-mRNA expression at 3 uM measured by […] analysis relative to control cells; method in brief: as §2
[6] = target: Histone-lysine N-methyltransferase EZH2 (Mus musculus) (UniProt Q61188); experiment: Inhibition of EZH2 in mouse B16-F1 migrating cells assessed as fold change in H3K27me3-buffered regulated Lrp4-mRNA expression at 3 uM measured by […] analysis relative to control cells; method in brief: as §1
[7] = target: Histone-lysine N-methyltransferase EZH2 (Mus musculus) (UniProt Q61188); experiment: Inhibition of EZH2 in mouse B16-F1 migrating cells assessed as fold change in H3K27me3-buffered regulated Ankrd26-mRNA expression at 3 uM measured by […] analysis relative to control cells; method in brief: as §1
[8] = target: Histone-lysine N-methyltransferase EZH2 (Mus musculus) (UniProt Q61188); experiment: Inhibition of EZH2 in mouse B16-F1 migrating cells assessed as fold change in H3K27me3-independent regulated Tmem179-mRNA expression at 3 uM measured by […] analysis relative to control cells; method in brief: as §2
[9] = target: Histone-lysine N-methyltransferase EZH2 (Mus musculus) (UniProt Q61188); experiment: Inhibition of EZH2 in mouse B16-F1 migrating cells assessed as fold change in H3K27me3-buffered regulated Slc26a2-mRNA expression at 3 uM measured by […] analysis relative to control cells; method in brief: as §2
[10] = target: Histone-lysine N-methyltransferase EZH2 (Mus musculus) (UniProt Q61188); experiment: Inhibition of EZH2 in mouse B16-F1 migrating cells assessed as fold change in H3K27me3-buffered regulated Tead4-mRNA expression at 3 uM measured by […] analysis relative to control cells; method in brief: as §2
[11] = target: Histone-lysine N-methyltransferase EZH2 (Mus musculus) (UniProt Q61188); experiment: Inhibition of EZH2 in mouse B16-F1 migrating cells assessed as fold change in H3K27me3-buffered regulated Hs3st1-mRNA expression at 3 uM measured by […] analysis relative to control cells; method in brief: as §1
[12] = target: Histone-lysine N-methyltransferase EZH2 (Mus musculus) (UniProt Q61188); experiment: Inhibition of EZH2 in mouse B16-F1 migrating cells assessed as fold change in H3K27me3-buffered regulated Map3k1-mRNA expression at 3 uM measured by […] analysis relative to control cells; method in brief: as §1
[13] = target: Histone-lysine N-methyltransferase EZH2 (Mus musculus) (UniProt Q61188); experiment: Inhibition of EZH2 in mouse B16-F1 migrating cells assessed as fold change in H3K27me3-dependent regulated Ddit4-mRNA expression at 3 uM measured by […] analysis relative to control cells; method in brief: as §2
[14] = target: Histone-lysine N-methyltransferase EZH2 (Mus musculus) (UniProt Q61188); experiment: Inhibition of EZH2 in mouse B16-F1 migrating cells assessed as fold change in H3K27me3-buffered regulated Gulp1-mRNA expression at 3 uM measured by […] analysis relative to control cells; method in brief: as §1
[15] = target: T1, RNA polymerase II (Mus musculus) (UniProt P08775+Q8CFI7+P97760+A0A3Q4L2S8+Q80UW8+P61219+P62488+Q923G2+P60898+O08740+Q63871+P62876); experiment: Inhibition of RNA polymerase II in mouse B16-F1 migrating cells assessed as fold change in Fkbp8-RNA stability at 0.1 mM measured by ChIP-seq analysis relative to control cells
[16] = target: T1, RNA polymerase II (Mus musculus); experiment: Inhibition of RNA polymerase II in mouse B16-F1 migrating cells assessed as fold change in Stx8-RNA stability at 0.1 mM measured by […] analysis relative to control cells
[17] = target: T1, RNA polymerase II (Mus musculus); experiment: Inhibition of RNA polymerase II in mouse B16-F1 migrating cells assessed as fold change in Alkbh8-RNA stability at 0.1 mM measured by […] analysis relative to control cells
[18] = target: T1, RNA polymerase II (Mus musculus); experiment: Inhibition of RNA polymerase II in mouse B16-F1 migrating cells assessed as fold change in Tmsb10-RNA stability at 0.1 mM measured by […] analysis relative to control cells
[19] = target: T1, RNA polymerase II (Mus musculus); experiment: Inhibition of RNA polymerase II in mouse B16-F1 migrating cells assessed as fold change in Lgals3-RNA stability at 0.1 mM measured by ChIP-seq analysis relative to control cells
[20] = target: T1, RNA polymerase II (Mus musculus); experiment: Inhibition of RNA polymerase II in mouse B16-F1 migrating cells assessed as fold change in AU019823-RNA stability at 0.1 mM measured by […] analysis relative to control cells
[21] = target: T1, RNA polymerase II (Mus musculus); experiment: Inhibition of RNA polymerase II in mouse B16-F1 migrating cells assessed as fold change in Dock10-RNA stability at 0.1 mM measured by ChIP-seq analysis relative to control cells
[22] = target: T1, RNA polymerase II (Mus musculus); experiment: Inhibition of RNA polymerase II in mouse B16-F1 migrating cells assessed as fold change in Calu-RNA stability at 0.1 mM measured by […] analysis relative to control cells
[23] = target: T1, RNA polymerase II (Mus musculus); experiment: Inhibition of RNA polymerase II in mouse B16-F1 migrating cells assessed as fold change in Zfp367-RNA stability at 0.1 mM measured by […] analysis relative to control cells
[24] = target: T1, RNA polymerase II (Mus musculus); experiment: Inhibition of RNA polymerase II in mouse B16-F1 migrating cells assessed as fold change in Tbp-RNA stability at 0.1 mM measured by […] analysis relative to control cells
[25] = target: T1, RNA polymerase II (Mus musculus); experiment: Inhibition of RNA polymerase II in mouse B16-F1 migrating cells assessed as fold change in Samd14-RNA stability at 0.1 mM measured by […] analysis relative to control cells
[26] = target: T1, RNA polymerase II (Mus musculus); experiment: Inhibition of RNA polymerase II in mouse B16-F1 migrating cells assessed as fold change in Mtch1-RNA stability at 0.1 mM measured by ChIP-seq analysis relative to control cells

Histone-lysine N-methyltransferase EZH2 (Mus musculus), sequence (Q61188 whole entry): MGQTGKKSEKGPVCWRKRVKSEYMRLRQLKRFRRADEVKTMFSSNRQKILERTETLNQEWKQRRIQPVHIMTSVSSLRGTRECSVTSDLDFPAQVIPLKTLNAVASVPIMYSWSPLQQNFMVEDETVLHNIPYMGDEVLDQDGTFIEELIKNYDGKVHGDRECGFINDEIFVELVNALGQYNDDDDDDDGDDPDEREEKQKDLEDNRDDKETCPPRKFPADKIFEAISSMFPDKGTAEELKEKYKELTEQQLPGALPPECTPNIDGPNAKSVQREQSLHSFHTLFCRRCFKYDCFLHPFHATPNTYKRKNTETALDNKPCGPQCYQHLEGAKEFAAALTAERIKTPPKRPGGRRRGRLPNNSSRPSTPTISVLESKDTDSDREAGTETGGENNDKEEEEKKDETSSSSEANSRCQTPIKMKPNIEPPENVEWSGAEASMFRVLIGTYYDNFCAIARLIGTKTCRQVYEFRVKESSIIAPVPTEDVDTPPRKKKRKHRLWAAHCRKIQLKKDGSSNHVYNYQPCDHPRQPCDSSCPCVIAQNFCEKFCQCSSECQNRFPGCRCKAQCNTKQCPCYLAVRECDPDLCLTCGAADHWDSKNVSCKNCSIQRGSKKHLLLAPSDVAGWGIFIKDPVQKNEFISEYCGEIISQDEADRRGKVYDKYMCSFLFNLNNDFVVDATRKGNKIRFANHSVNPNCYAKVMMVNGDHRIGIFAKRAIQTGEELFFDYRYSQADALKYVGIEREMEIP

Question: `CCCc1cc(C)[nH]c(=O)c1CNC(=O)c1cc(-c2ccnc(N3CCN(C)CC3)c2)cc2c1cnn2C(C)C` was tested. Which log2FC [1] did it give?
Answer: -0.44

Question: And the log2FC [2]?
Answer: -0.38

Question: What about the log2FC [3] of the same molecule?
Answer: 0.57

Question: What about the log2FC [4] of the same molecule?
Answer: -0.76

Question: What about the log2FC [5] of the same molecule?
Answer: -0.44

Question: And the log2FC [6]?
Answer: -0.39

Question: And the log2FC [7]?
Answer: -0.47

Question: What about the log2FC [8] of the same molecule?
Answer: 1.1

Question: What about the log2FC [9] of the same molecule?
Answer: 0.38

Question: And the log2FC [10]?
Answer: 0.38

Question: What about the log2FC [11] of the same molecule?
Answer: 0.78

Question: What about the log2FC [12] of the same molecule?
Answer: -0.53

Question: And the log2FC [13]?
Answer: -0.53

Question: What about the log2FC [14] of the same molecule?
Answer: -0.44

Question: Which log2FC [15] does the source give for `OC[C@H]1O[C@@H](n2cnc3cc(Cl)c(Cl)cc32)[C@H](O)[C@@H]1O` here?
Answer: 0.41

Question: What about the log2FC [16] of the same molecule?
Answer: 0.48

Question: And the log2FC [17]?
Answer: -0.55

Question: And the log2FC [18]?
Answer: 0.62

Question: And the log2FC [19]?
Answer: 0.95

Question: And the log2FC [20]?
Answer: -0.59

Question: And the log2FC [21]?
Answer: -0.68

Question: What about the log2FC [22] of the same molecule?
Answer: -0.47

Question: What about the log2FC [23] of the same molecule?
Answer: -0.87

Question: And the log2FC [24]?
Answer: -0.56

Question: What about the log2FC [25] of the same molecule?
Answer: 0.46

Question: What about the log2FC [26] of the same molecule?
Answer: 0.46
